Consider one compound from publication PMC10617274 (Therapeutic Advances in Infectious Disease, 2023).

The CC50 is the concentration giving 50% cytotoxicity. The term IC50 denotes the concentration that inhibits the measured activity by half.

Data set [1] can be described thus: Cytotoxicity in mouse peritoneal macrophages. In kind it is cell-based, BALB/c mice. To be noted: BALB/c, Macrophages CC50 + SD, resazurin. In a few lines: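 Peritoneal lavage cells from BALB/c mice, in RPMI + 10% heat-inactivated FBS, seeded at 3 × 10⁵ macrophages/mL, left to adhere 2 h at 33°C, 5% CO₂; non-adherent cells washed off with PBS. Test compound from 650 µM top, 8 serial 1:2.5 dilutions, quadruplicate, 48 h. Then 3 mM resazurin (stock), fluorescence after 4 h; CC50 by non-linear curve fit; at least three independent trials.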
Background: Resazurin is reduced to fluorescent resorufin, in cell work by metabolically active cells.

For data set [2], the system named is L. amazonensis promastigotes. Description: Susceptibility assay in promastigotes. Type of data set: cell-based, Leishmania amazonensis (MHOM/BR/77/LTB0016 strain). Conditions: Leishmania amazonensis, 72 h, read-out: Promastigotes IC50 + SD.

Each structure is given as a SMILES string.

As for `C[C@@H]1[C@H](O)[C@@H](C)/C=C/C=C/C=C/C=C/C=C/C=C/C=C/[C@H](O[C@@H]2O[C@H](C)[C@@H](O)[C@H](N)[C@@H]2O)C[C@@H]2O[C@](O)(C[C@@H](O)C[C@@H](O)[C@H](O)CC[C@@H](O)C[C@@H](O)CC(=O)O[C@H]1C)C[C@H](O)[C@H]2C(=O)O` [Amphotericin B], the CC50 at 48 h in data set [1] was 5.8 ± 0.5 µM. In data set [2], the IC50 amounted to 0.03 ± 0.014 µM.
